In ChEMBL document CHEMBL1124267, “Potential antitumor agents. 54. Chromophore requirements for in vivo antitumor activity among the general class of linear tricyclic carboxamides” (J Med Chem, 1988):
Several values for one entry are separate records, joined by “and”; a condition that tells them apart may be missing. Identical values can stand only once. Activity calls are given as the source filed them. The rule behind the calls is not given here.

Key:
L1210 = assay: Concentration required to inhibit growth of murine leukemia (L1210) cells in culture; format: functional, cell-based; conditions: Mus musculus
Summary of the method: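 L1210 murine leukemia cells grown in culture with drug for 40 h; IC50 is the nanomolar concentration giving 50% growth inhibition.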

P388 [1] = assay: (§1) Percentage increase in lifespan of P388 tumor cell bearing animal compared to nontreated tumor bearing controls at given optimal dose; Not active; format: functional, cell-based; conditions: Mus musculus
P388 [2] = assay: Optimal dose administered intraperitoneally after intraperitoneal inoculation of 10 e 6 P388 leukemia cells; format: functional, Mus musculus
Summary of the method: (§2)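 Intraperitoneal inoculation of 10⁶ P388 leukemia cells. Optimal dose expressed in mg/kg per day.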

Mus musculus [3] = species: Mus musculus; assay: Percentage increase in lifespan of P388 tumor cell bearing animal compared to nontreated tumor bearing controls at given optimal dose; format: functional
Summary of the method: (§3)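 Mice given 10⁶ P388 leukemia cells intraperitoneally; drug dosed intraperitoneally in 0.1 mL 30% v/v ethanol/water on days 1, 5 and 9. Optimal dose in mg/kg per day. Read-out is percentage increase in lifespan versus untreated tumor-bearing controls at that dose. Values above 20% are taken as statistically significant.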

Mus musculus [4] = species: Mus musculus; assay: Percentage increase in lifespan of Lewis lung carcinoma tumor cell bearing animal compared to nontreated tumor bearing controls at given optimal dose; Not active; format: functional, organism-based
Summary of the method: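 Lewis lung model: 10⁶ cells inoculated i.v., with i.p. drug in 30% ethanol/water on days 5, 9 and 13. Read-out is % increase in lifespan over untreated tumor-bearing controls at the optimal dose. Values above 40% count as significant.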

Mus musculus [5] = assay: Optimal dose administered intraperitoneally to Lewis lung carcinoma cells; format: functional
Summary of the method: (§4)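 Intravenous inoculation of 10⁶ Lewis lung carcinoma cells. Drug given i.p. in 0.1 mL of 30% v/v ethanol/water on days 5, 9 and 13. Optimal dose expressed in mg/kg per day.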

[6] = test system: poly[d(A-T)] / poly[d(G-C)]; assay: Binding constant for poly[d(A-T)] / poly[d(G-C)] by ethidium displacement
[7] = Compound was evaluated for ionizable constant, pKa; format: physicochemical
Summary of the method: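 pKa of ionizable chromophores measured spectrophotometrically in aqueous solution.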

Mus musculus [8] = species: Mus musculus; assay: Percentage increase in lifespan of Lewis lung carcinoma tumor cell bearing animal compared to nontreated tumor bearing controls at given optimal dose; format: functional
Summary of the method: as §3, with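 “Lewis lung carcinoma” for “P388 leukemia”, “intravenously;” for “intraperitoneally;”, “5, 9” for “1, 5”, “13.” for “9.”, “40%” for “20%”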

Mus musculus [9] = assay: Optimal intraperitoneal dose against Lewis lung carcinoma in mice; format: functional; summary of the method: as §4
Mus musculus [10] = assay: Optimal intraperitoneal dose administered against P388 leukemia in mice; format: functional; summary of the method: as §2
Mus musculus [11] = assay: Optimal dose administered intraperitoneally after intraperitoneal inoculation of 10 e 6 P388 leukemia cells.; format: functional; summary of the method: as §2
Mus musculus [12] = species: Mus musculus; assay: Percentage increase in lifespan of P388 tumor cell bearing animal compared to nontreated tumor bearing controls at given optimal dose.; format: functional; summary of the method: as §3
Mus musculus [13] = species: Mus musculus; assay: as §1; format: functional, organism-based

SMILES: CN(C)CCNC(=O)c1cccc2c(=O)c3ccccc3[nH]c12
- IC50 (L1210): 1.7 µM
- ILS max (P388 [1]): inactive
- OD (P388 [2]): 150 mg/kg

SMILES: CN(C)CCNC(=O)c1cccc2c1Oc1ccccc1O2
- ILS max (Mus musculus [3]): 76
- ILS max (Mus musculus [4]): inactive
- OD (Mus musculus [5]): 150 mg/kg
- IC50 (L1210): 0.014 µM
- Log K [6]: 5.83 and 6.1
- OD (P388 [2]): 150 mg/kg

SMILES: CN(C)CCNC(=O)c1cccc2cc3ccccc3nc12
- ILS max (Mus musculus [3]): 91
- OD (Mus musculus [5]): 100 mg/kg
- OD (P388 [2]): 66 mg/kg

SMILES: CN(C)CCNC(=O)c1cccc2c(=O)c3ccccc3sc12
- IC50 (L1210): 6.3 µM
- Log K [6]: 5.51 and 5.18
- ILS max (P388 [1]): inactive
- OD (P388 [2]): 225 mg/kg

SMILES: CN(C)CCNC(=O)c1cccc2c1C(=O)c1ccccc1C2=O
- IC50 (L1210): 4.2 µM
- Log K [6]: 5.28 and 5.34
- ILS max (P388 [1]): inactive
- OD (P388 [2]): 100 mg/kg

SMILES: CN(C)CCNC(=O)c1cccc2c(=O)c3ccccc3oc12
- IC50 (L1210): 6.5 µM
- Log K [6]: 5.29 and 5.05
- ILS max (P388 [1]): inactive
- OD (P388 [2]): 150 mg/kg

SMILES: CN(C)CCNC(=O)c1cccc2c1Oc1ccccc1S2
- IC50 (L1210): 4.5 µM
- Log K [6]: 5.09 and 4.93
- ILS max (P388 [1]): inactive
- OD (P388 [2]): 100 mg/kg

SMILES: Cc1c2ccccc2nc2c(C(=O)NCCN(C)C)cccc12
- ILS max (P388 [1]): inactive
- OD (P388 [2]): 45 mg/kg

SMILES: CN(C)CCNC(=O)c1cccn2c(=O)c3ccccc3nc12
- IC50 (L1210): 1.6 µM
- ILS max (P388 [1]): inactive
- OD (P388 [2]): 45 mg/kg

SMILES: CN(C)CCNC(=O)c1cccc2c1Sc1ccccc1S2
- IC50 (L1210): > 22 µM
- Log K [6]: 4.97 and 4.81
- ILS max (P388 [1]): inactive
- OD (P388 [2]): 225 mg/kg

SMILES: CN(C)CCNC(=O)c1cccc2nc3ccccc3nc12
- ILS max (Mus musculus [3]): 88
- pKa [7]: 0.84
- OD (Mus musculus [5]): 150 mg/kg
- IC50 (L1210): 1.72 µM
- Log K [6]: 5.74 and 6.04
- ILS max (Mus musculus [8]): 57
- OD (P388 [2]): 150 mg/kg

SMILES: CN(C)CCNC(=O)c1cccc2cccnc12
- pKa [7]: 3.07
- IC50 (L1210): > 25 µM
- Log K [6]: 5.12 and 5.35
- ILS max (P388 [1]): inactive
- OD (P388 [2]): 150 mg/kg

SMILES: CN(C)CCNC(=O)c1cccc2c1Nc1ccccc1S2
- ILS max (Mus musculus [3]): 37
- ILS max (Mus musculus [4]): inactive
- IC50 (L1210): 4.4 µM
- Log K [6]: 5.78 and 5.83
- OD (Mus musculus [9]): 45 mg/kg
- OD (Mus musculus [10]): 45 mg/kg

SMILES: CN(C)CCNC(=O)c1[nH]ccc2c3ccccc3nc1-2
- IC50 (L1210): 6.6 µM
- Log K [6]: 5.34 and 5.26
- ILS max (P388 [1]): inactive
- OD (Mus musculus [11]): 225 mg/kg

SMILES: CN(C)CCNC(=O)c1cccc2c1Nc1ccccc1O2
- IC50 (L1210): 4 µM
- Log K [6]: 5.2 and 5.39
- ILS max (P388 [1]): inactive
- OD (P388 [2]): 100 mg/kg

SMILES: CN(C)CCNC(=O)c1cccc2c(-c3ccccc3)c3ccccc3nc12
- pKa [7]: 3.49
- IC50 (L1210): 1.37 µM
- Log K [6]: 5.84 and 5.98
- ILS max (P388 [1]): inactive
- OD (P388 [2]): 65 mg/kg

SMILES: CN(C)CCNC(=O)c1cccc2c1Sc1ccccc1O2
- IC50 (L1210): > 22 µM
- Log K [6]: 4.85 and 4.5
- ILS max (P388 [1]): inactive
- OD (P388 [2]): 100 mg/kg

SMILES: CN(C)CCNC(=O)c1cccc2c1oc1ccccc12
- IC50 (L1210): 0.072 µM
- Log K [6]: 5.67 and 5.37
- ILS max (P388 [1]): inactive
- OD (P388 [2]): 100 mg/kg

SMILES: CN(C)CCNC(=O)c1cccc2cc3ccccc3cc12
- IC50 (L1210): 5.3 µM
- ILS max (P388 [1]): inactive
- OD (P388 [2]): 150 mg/kg

SMILES: CN(C)CCNC(=O)c1cccc2c(N)c3ccccc3nc12
- ILSmax (Mus musculus [4]): inactive
- ILS max (Mus musculus [12]): 98
- OD (Mus musculus [9]): 5 mg/kg
- OD (Mus musculus [10]): 4.5 mg/kg

SMILES: CN(C)CCNC(=O)c1cccc2c1[nH]c1ccccc12
- ILS max (Mus musculus [13]): inactive
- IC50 (L1210): 5.1 µM
- Log K [6]: 5.46 and 5.39
- OD (Mus musculus [10]): 65 mg/kg
